ChEMBL document CHEMBL1811780, “Could LogP be a principal determinant of biological activity in 18-crown-6 ethers? Synthesis of biologically active adamantane-substituted diaza-crowns” (Eur J Med Chem, 2011)
Active and inactive are the calls of the source. The rule behind the calls is not given here.

Tests used:
HeLa = test: Antiproliferative activity against human HeLa cells after 72 hrs by MTT assay; type: functional
Summary of the method: (§1)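 Adherent monolayers grown in DMEM with 10% FBS, 2 mM L-glutamine, penicillin and streptomycin at 37 °C, 5% CO2. Cells seeded on day 0, then given five 10-fold dilutions (10^-8 to 10^-4 mol/L), DMSO at most 0.25%, for 72 h. MTT read at 570 nm. GI50 from linear regression of percentage growth around 50%. Quadruplicate points; mean of three experiments.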

MIA PaCa-2 = test: Antiproliferative activity against human MIAPaCa2 cells after 72 hrs by MTT assay; type: functional; details: MIA PaCa-2, 72 h; summary of the method: as §1
HCT-116 = test: Antiproliferative activity against human HCT116 cells after 72 hrs by MTT assay; type: functional; details: HCT-116, 72 h; summary of the method: as §1
MCF7 = test: Antiproliferative activity against human MCF7 cells after 72 hrs by MTT assay; type: functional; details: MCF7, 72 h; summary of the method: as §1
MOLT-4 = test: Antiproliferative activity against human MOLT4 cells after 72 hrs by MTT assay; type: functional; details: MOLT-4, 72 h
Summary of the method: as §1, with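 “MOLT-4” for “Adherent monolayers”, “suspension in RPMI” for “DMEM”, “Treated with” for “Cells seeded on day 0, then given”, “by” for “from”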

SW-620 [1] = test: Antiproliferative activity against human SW620 cells after 72 hrs by MTT assay; type: functional; details: SW-620, 72 h; summary of the method: as §1
NCI-H460 = test: Antiproliferative activity against human H460 cells after 72 hrs by MTT assay; type: functional; details: NCI-H460, 72 h; summary of the method: as §1
Bacillus subtilis = test: Antibacterial activity against Bacillus subtilis after 70 mins; type: functional, organism-based
Escherichia coli [2] = test: Antibacterial activity against Escherichia coli assessed as growth inhibition at 10^-4 M after 105 mins; type: functional; details: 1.75 h, read-out: GI
Summary of the method: (§2)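 E. coli grown in LB at 37 °C with shaking to OD600 ≈0.1. Culture split into untreated control and four treated aliquots at 10^-4, 10^-5, 10^-6 and 10^-7 M. Grown 105 min (about three mass doublings) at 37 °C. Dilutions in phosphate buffer plated on LB, incubated overnight at 37 °C, CFU counted. % growth inhibition and GI50 derived as for tumour cells. Quadruplicate, at least two experiments.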

SW-620 [3] = test: Induction of apoptosis in human SW620 cells assessed as necrotic cells at 10 uM after 48 hrs using annexin-V/conjugated 7-AAD double staining by flow cytometry (reference value: 0.14%); type: functional
SW-620 [4] = test: Cell cycle arrest in human SW620 cells assessed as G1 phase delay at 5 uM after 24 to 48 hrs using propidium iodide staining by flow cytometry; type: functional, cell-based
Summary of the method: (§3)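 2×10^5 SW 620 cells per well were treated 24 h after seeding, for 24 or 48 h. Attached and floating cells were pooled, fixed in 70% ethanol, then stained with 1 µg/ml PI plus RNase A. 20000 events were acquired by flow cytometry. Phase percentages came from DNA histograms; subG1 is given as a percentage of all counts.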

SW-620 [5] = test: Cell cycle arrest in human SW620 cells assessed as G1 phase delay at 10 uM after 24 to 48 hrs using propidium iodide staining by flow cytometry; type: functional, cell-based; summary of the method: as §3
SW-620 [6] = test: Cell cycle arrest in human SW620 cells assessed as S phase reduction at 5 uM after 24 to 48 hrs using propidium iodide staining by flow cytometry; type: functional, cell-based; summary of the method: as §3
SW-620 [7] = test: Induction of apoptosis in human SW620 cells assessed as late apoptotic cells at 10 uM after 48 hrs using annexin-V/conjugated 7-AAD double staining by flow cytometry (reference value: 1.33%); type: functional
SW-620 [8] = test: Induction of apoptosis in human SW620 cells assessed as viable cells at 10 uM after 48 hrs using annexin-V/conjugated 7-AAD double staining by flow cytometry (reference value: 95.95%); type: functional; details: SW-620, 48 h, read-out: Activity
SW-620 [9] = test: Induction of apoptosis in human SW620 cells assessed as necrotic cells at 5 uM after 48 hrs using annexin-V/conjugated 7-AAD double staining by flow cytometry (reference value: 0.14%); type: functional
SW-620 [10] = test: Induction of apoptosis in human SW620 cells assessed as early apoptotic cells at 10 uM after 48 hrs using annexin-V/conjugated 7-AAD double staining by flow cytometry (reference value: 2.58%); type: functional
SW-620 [11] = test: Induction of apoptosis in human SW620 cells assessed as viable cells at 5 uM after 48 hrs using annexin-V/conjugated 7-AAD double staining by flow cytometry (reference value: 95.95%); type: functional; details: SW-620, 48 h, read-out: Activity
SW-620 [12] = test: Induction of apoptosis in human SW620 cells assessed as late apoptotic cells at 5 uM after 48 hrs using annexin-V/conjugated 7-AAD double staining by flow cytometry (reference value: 1.33%); type: functional
SW-620 [13] = test: Cell cycle arrest in human SW620 cells assessed as accumulation in subG1 phase at 10 uM after 24 to 48 hrs using propidium iodide staining by flow cytometry; type: functional, cell-based; summary of the method: as §3
SW-620 [14] = test: Cell cycle arrest in human SW620 cells assessed as S phase reduction at 10 uM after 24 to 48 hrs using propidium iodide staining by flow cytometry; type: functional, cell-based; summary of the method: as §3
SW-620 [15] = test: Induction of apoptosis in human SW620 cells assessed as early apoptotic cells at 5 uM after 48 hrs using annexin-V/conjugated 7-AAD double staining by flow cytometry (reference value: 2.58%); type: functional
Escherichia coli [16] = test: Antibacterial activity against Escherichia coli after 105 mins; type: functional; details: 1.75 h; summary of the method: as §2

Row | GI50 (HeLa) [µM] | GI50 (MIA PaCa-2) [µM] | GI50 (MCF7) [µM] | GI50 (SW-620 [1]) [µM] | GI50 (NCI-H460) [µM] | IC50 (Bacillus subtilis) [µM] | SMILES | inhibition of growth at 100 µM (Escherichia coli [2]) [%] | other results
1 | > 100 | > 100 | > 100 | > 100 | > 100 | 1580 | C1COCCOCCNCCOCCOCCN1 |  | GI50 (HCT-116): > 100 µM; GI50 (MOLT-4): > 100 µM
2 |  |  |  |  |  | 380 | c1ccc2c(c1)OCCOCCOc1ccccc1OCCOCCO2 | < 15 | 
3 |  |  |  |  |  | 380 | COC(=O)[C@@H](NC(=O)CN1CCOCCOCCN(CC(=O)N[C@@H](C(=O)OC)c2ccccc2)CCOCCOCC1)c1ccccc1 | < 15 | 
4 |  |  |  |  |  | 380 | c1ccc(CN2CCOCCOCCN(Cc3ccccc3)CCOCCOCC2)cc1 | < 15 | 
5 | > 100 | > 100 | > 100 | > 100 | > 100 | 1580 | C1COCCOCC23CC4CC(C2)CC(COCCOCCO1)(C4)O3 |  | 
6 | 28 | 30 | 17 | 13 | 72 | 1580 | O=C(CCC12CC3CC(CC(C3)C1)C2)N1CCOCCOCCOCCOCCOCC1 | < 15 | 
7 | 16 | 12 | 8 | 9 | 15 | 25.1 | C1COCCOCCN(CCC23CC4CC(CC(C4)C2)C3)CCOCCOCCO1 |  | 
8 |  |  |  |  |  | 1.32 | CC(C)(C)C1CCC2OCCOCCOC3CC(C(C)(C)C)CCC3OCCOCCOC2C1 (stereo not given) | < 15 | 
9 |  |  | > 100 | > 100 | > 100 | 1580 | C1COCCOCCOCCOCCOCCN1 |  | 
10 |  |  | 5 | 12 | 14 | 45.7 | O=C(CC12CC3CC(CC(C3)C1)C2)N1CCOCCOCCN(C(=O)CC23CC4CC(CC(C4)C2)C3)CCOCCOCC1 | < 15 | GI50 (HCT-116): 6 µM; GI50 (MOLT-4): 6 µM
11 | 17 | 2 | 13 | 3 | 4 | 1580 | C1COCC23CC4CC(C2)CC(COCCOCC25CC6CC(CC(CO1)(C6)O2)C5)(C4)O3 | < 15 | 
12 |  |  |  |  |  | 1580 | O=C(NCC(=O)N1CCOCCOCCN(C(=O)CNC(=O)OCc2ccccc2)CCOCCOCC1)OCc1ccccc1 |  | 
13 |  |  | > 100 | > 100 | > 100 | 1580 | c1ccc(CN2CCOCCOCCOCCOCCOCC2)cc1 |  | 
14 | 2.3 | 1.7 | 4 | 2.6 | 4 | 251 | C1COCCN(CCC23CC4CC(CC(C4)C2)C3)CCOCCOCCN(CCC23CC4CC(CC(C4)C2)C3)CCO1 | < 15 | Activity (SW-620 [3]): 0.87%; Activity (SW-620 [4]): Active; Activity (SW-620 [5]): Active; Activity (SW-620 [6]): Active; Activity (SW-620 [7]): 9.46%; viability at 10 µM (SW-620 [8]): 76%; Activity (SW-620 [9]): 0.17%; Activity (SW-620 [10]): 13.72%; viability at 5 µM (SW-620 [11]): 90%; Activity (SW-620 [12]): 2.34%; Activity (SW-620 [13]): Active; Activity (SW-620 [14]): Active; Activity (SW-620 [15]): 7.46%
15 |  |  | 9 | 21 | 12 | 75.9 | O=C(N1CCOCCOCCN(C(=O)C23CC4CC(CC(C4)C2)C3)CCOCCOCC1)C12CC3CC(CC(C3)C1)C2 | < 15 | 
16 |  |  |  |  |  | 1580 | CC(C)(C)c1cc2c(c(C(C)(C)C)c1)OCCOCCOc1c(cc(C(C)(C)C)cc1C(C)(C)C)OCCOCCO2 | < 15 | 
17 |  |  |  |  |  | 2 | CC(C)(C)c1ccc2c(c1)OCCOCCOc1cc(C(C)(C)C)ccc1OCCOCCO2 | < 15 | 
18 | > 100 | > 100 | > 100 | > 100 | > 100 |  | O=C(CC12CC3CC(CC(C3)C1)C2)N1CCOCCOCCOCCOCCOCC1 | < 15 | 
19 |  |  | 21 | 19 | 18 | 25.1 | C1COCCN(CC23CC4CC(CC(C4)C2)C3)CCOCCOCCN(CC23CC4CC(CC(C4)C2)C3)CCO1 | < 15 | 
20 | 14 | 11 | 6 | 9 | 15 |  | C(CN1CCOCCOCCOCCOCCOCC1)CC12CC3CC(CC(C3)C1)C2 |  | 
21 |  |  | 2 | 19 | 11 | 129 | O=C(CCC12CC3CC(CC(C3)C1)C2)N1CCOCCOCCN(C(=O)CCC23CC4CC(CC(C4)C2)C3)CCOCCOCC1 | < 15 | GI50 (HCT-116): 6 µM; GI50 (MOLT-4): 3 µM
22 |  |  |  |  |  | 166 | C1CCC2OCCOCCOC3CCCCC3OCCOCCOC2C1 (stereo not given) [ICOSAHYDRODIBENZO[B,K][1,4,7,10,13,16]HEXAOXACYCLOOCTADECINE] | < 15 | 
23 |  |  | 2 | 1 | 1 | 17 | C(CN1CCOCCOCCN(CCCC23CC4CC(CC(C4)C2)C3)CCOCCOCC1)CC12CC3CC(CC(C3)C1)C2 | 26 | Activity (SW-620 [4]): Active; Activity (SW-620 [5]): Active; Activity (SW-620 [6]): Active; GI50 (HCT-116): 0.4 µM; GI50 (MOLT-4): 1 µM; GI50 (Escherichia coli [16]): 1000 µM; Activity (SW-620 [13]): Active; Activity (SW-620 [14]): Active
